# Activity calls are given as the source filed them. The calls are words filed in the database; no cut-off is given here.
# Tests used:
# Rattus norvegicus [1] = experiment: (§1) Cardioprotective activity against ischemia/reperfusion-induced myocardial injury and standard diet fed Wistar rat model assessed as decrease in LDH activity in coronary effluents at 20 mg/kg/day, ip administered for 4 weeks followed by excised heart exposed to global ischemia for 30 mins and reperfusion for 120 mins and measured during first 30 mins of reperfusion by spectrophotometric analysis; assay type: functional, organism-based
# Method in brief: (§2)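 HFD or SD rats, dosed 20 mg/kg/day i.p. for the final 28 days, anaesthetised with ethyl carbamate (2 g/kg i.p.). Hearts Langendorff-perfused with Krebs–Henseleit buffer (pH 7.4, 37 °C, 12 ml/min); 40 min stabilization, 30 min global no-flow ischemia, 120 min reperfusion. Coronary effluent collected on ice before ischemia and at 10, 20, 30 min reperfusion; LDH activity by McQueen method. n=6–7.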
# Rattus norvegicus [2] = experiment: Cardioprotective activity against high fat diet fed-induced metaflammation Wistar rat model assessed as reduction in myocardial damage by measuring reduction in plasma Gal-3level at 20 mg/kg/day, ip administered for 4 weeks by ELISA; assay type: functional, organism-based
# Method in brief: (§3)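 Male Wistar rats on HFD or SD for 12 weeks received 20 mg/kg/day i.p. (saline, 2% DMSO, 5% Cremophor-EL) or vehicle for the last 28 days. Circulating IL-1β, TNF-α, BNP and Gal-3 quantified by ELISA in blood collected after sacrifice. n=6–7 per group.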
# Rattus norvegicus [3] = experiment: (§4) Inhibition of ischemia/reperfusion-induced inflammation in ischemia/reperfusion-induced myocardial injury and high fat diet fed obese Wistar rat model assessed as decrease in cardiac IL-1 beta level at 20 mg/kg/day, ip administered for 4 weeks followed by excised heart exposed to global ischemia for 30 mins and reperfusion for 120 mins by ELISA; assay type: functional, organism-based
# Method in brief: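 Male Wistar rats on standard or 60% kcal fat diet for 12 weeks; last 28 days i.p. 20 mg/kg/day in saline with 2% DMSO and 5% Cremophor-EL, or vehicle. Hearts perfused by Langendorff with KH buffer at 12 ml/min, 37°C, then 40 min stabilization, 30 min global no-flow ischemia and 120 min reperfusion. Cytokines measured in LV tissue; n=6–7 per group.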
# [4] = Effect on glyco-metabolic profile in standard diet fed Wistar rat assessed as effect on LDL cholesterol level in plasma at 20 mg/kg/day, ip administered for 4 weeks; assay type: toxicity, organism-based; conditions: in vivo, 672 h
# Method in brief: (§5)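 Rats fed HFD or SD for 12 weeks, dosed 20 mg/kg/day i.p. in saline/2% DMSO/5% Cremophor-EL during the final 28 days. Serum obtained after sacrifice by centrifuging blood at 2000 x g, 10 min, 4 °C. Glucose read by glucometer; total, HDL and LDL cholesterol and triglycerides measured with commercial kits. n=6–7 per group.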
# Rattus norvegicus [5] = experiment: as §4, with “oxidative stress” for “inflammation”, “MDA” for “IL-1 beta”, “TBARS assay” for “ELISA”; assay type: functional, organism-based
# Method in brief: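 Same rat diet, dosing and Langendorff ischemia/reperfusion protocol. LV homogenized 10% w/v in 0.9% KCl pH 7.4. Homogenate heated at 100 °C for 15 min with TCA and TBA plus butylated hydroxytoluene, centrifuged, and read at […]. MDA expressed as nmol/g heart tissue, compared with sham hearts perfused for 190 min.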
# Rattus norvegicus [6] = experiment: as §4, with “oxidative stress” for “inflammation”, “increase” for “decrease”, “SOD activity” for “IL-1 beta level”, “mins” for “mins by ELISA”; assay type: functional, organism-based
# Method in brief: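 Same rat diet, dosing and ischemia/reperfusion protocol. LV homogenized in 50 mM Tris-HCl pH 8.2 with 1 mM DTPA and centrifuged at 20,000 x g for 20 min. Supernatant mixed with 0.2 mM pyrogallol, autoxidation followed at 420 nm for 3 min. Activity given as % pyrogallol autoxidation relative to sham; 1 U inhibits the rate by 50%.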
# Rattus norvegicus [7] = experiment: Antiinflammatory activity against high fat diet fed-induced metaflammation Wistar rat model assessed as reduction in HFD-induced metabolic alterations by measuring reduction in triglyceride level in plasma at 20 mg/kg/day, ip administered for 4 weeks; assay type: functional, organism-based; method in brief: as §5
# Rattus norvegicus [8] = experiment: Antiinflammatory activity against high fat diet fed-induced metaflammation Wistar rat model assessed as reduction in HFD-induced anthropometric alterations by measuring reduction in heart weight at 20 mg/kg/day, ip administered for 4 weeks; assay type: functional, organism-based
# Method in brief: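 Male Wistar rats on high-fat diet (60% kcal fat) or standard diet for 12 weeks; 20 mg/kg/day i.p. or vehicle (saline, 2% DMSO, 5% Cremophor-EL) over the last 28 days. Body weight recorded weekly. After sacrifice, abdominal, epididymal, retroperitoneal and perirenal fat, liver and heart excised and weighed. Cardiac somatic index = heart weight/body weight ×100. n=6–7 per group.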
# Rattus norvegicus [9] = experiment: as §1, with “high” for “standard”, “fed obese” for “fed”; assay type: functional, organism-based; method in brief: as §2
# [10] = Effect on left ventricular end diastolic pressure in standard diet fed Wistar rat model at 20 mg/kg/day, ip administered for 4 weeks (reference value: 3+/-1 mm Hg); assay type: toxicity, organism-based; conditions: in vivo, 672 h
# Rattus norvegicus [11] = experiment: Antiinflammatory activity against high fat diet fed-induced metaflammation Wistar rat model assessed as reduction in HFD-induced metabolic alterations by measuring increase in HDL cholesterol level in plasma at 20 mg/kg/day, ip administered for 4 weeks; assay type: functional, organism-based; method in brief: as §5
# Rattus norvegicus [12] = experiment: Antiinflammatory activity against high fat diet fed-induced metaflammation Wistar rat model assessed as reduction in serum TNF-alpha level at 20 mg/kg/day, ip administered for 4 weeks by ELISA; assay type: functional, organism-based; method in brief: as §3
# Rattus norvegicus [13] = experiment: as §1, with “and high” for “and standard”, “fed obese” for “fed”, “first 10” for “first 30”; assay type: functional, organism-based; method in brief: as §2
# Rattus norvegicus [14] = experiment: Antiinflammatory activity against high fat diet fed-induced metaflammation Wistar rat model assessed as reduction in serum IL-1 beta level at 20 mg/kg/day, ip administered for 4 weeks by ELISA; assay type: functional, organism-based; method in brief: as §3
# Rattus norvegicus [15] = experiment: Antiinflammatory activity against high fat diet fed-induced metaflammation Wistar rat model assessed as reduction in HFD-induced metabolic alterations by measuring reduction in plasma glucose level at 20 mg/kg/day, ip administered for 4 weeks by glucometer analysis; assay type: functional, organism-based; method in brief: as §5
# Rattus norvegicus [16] = experiment: Cardioprotective activity against myocardial ischemia/reperfusion injury-induced contractile impairment and high fat diet fed obese Wistar rat model assessed as developed LVP recovery at 20 mg/kg/day, ip administered for 4 weeks followed by excised heart exposed to global ischemia for 30 mins and reperfusion for 120 mins and measured at the end of reperfusion (reference value: 32 +/-4 mmHg); assay type: functional
# Rattus norvegicus [17] = experiment: (§6) Cardioprotective activity against ischemia/reperfusion-induced myocardial injury and high diet fed obese Wistar rat model assessed as infarct size at 20 mg/kg/day, ip administered for 4 weeks followed by excised heart exposed to global ischemia for 30 mins and reperfusion for 120 mins and measured at the end of reperfusion by nitroblue tetrazolium staining based analysis (Rvb ~ 70+/-1%); assay type: functional; conditions: 672 h
# Method in brief: (§7)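 Hearts from HFD or SD rats (20 mg/kg/day i.p., last 28 days) Langendorff-perfused (KH buffer, 37 °C, 12 ml/min). After 40 min stabilization they underwent 30 min global ischemia and 120 min reperfusion. The LV was stained; unstained necrotic and stained viable tissue separated and weighed. Infarct size expressed as % of LV mass. n=6–7.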
# [18] = Effect on LDH level in standard diet fed Wistar rat plasma at 20 mg/kg/day, ip administered for 4 weeks; assay type: toxicity, organism-based; conditions: in vivo, 672 h
# Rattus norvegicus [19] = experiment: as §1, with “first 20” for “first 30”; assay type: functional, organism-based; method in brief: as §2
# Rattus norvegicus [20] = experiment: as §6, with “standard” for “high”, “fed” for “fed obese”, “62+/-2%)” for “70+/-1%)”; assay type: functional; conditions: 672 h; method in brief: as §7
compound,measurement,setting,value
CCOC(=O)Cn1nc(Cc2ccccc2Cl)oc1=O,Activity,Rattus norvegicus [1],Active
same,Activity,Rattus norvegicus [2],Active
same,inhibition,Rattus norvegicus [3],Active
same,Activity,[4],Non-Toxic
same,inhibition,Rattus norvegicus [5],Active
same,inhibition,Rattus norvegicus [6],Active
same,Activity,Rattus norvegicus [7],Active
same,Activity,Rattus norvegicus [8],Active
same,Activity,Rattus norvegicus [9],Active
same,Activity,[10],3 mmHg
same,Activity,Rattus norvegicus [11],Active
same,Activity,Rattus norvegicus [12],Active
same,Activity,Rattus norvegicus [13],Active
same,Activity,Rattus norvegicus [14],Active
same,Activity,Rattus norvegicus [15],Active
same,Activity,Rattus norvegicus [16],65 mmHg
same,infarct size in vivo at 20 mg/kg/day,Rattus norvegicus [17],~61%
same,Activity,[18],Non-Toxic
same,Activity,Rattus norvegicus [19],Active
same,infarct size in vivo at 20 mg/kg/day,Rattus norvegicus [20],~53%

# From ChEMBL document CHEMBL5335784, “Discovery of a novel 1,3,4-oxadiazol-2-one-based NLRP3 inhibitor as a pharmacological agent to mitigate cardiac and metabolic complications in an experimental model of diet-induced metaflammation” (Eur J Med Chem, 2023)
